From PubChem BioAssay
Active and inactive are the calls of the source.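 The calls were made as follows, unless noted: active = inhibition at or above 50% at 10 µM; inactive = inhibition below 50%.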

Columns and labels:
[1] = inhibitors of TNFa-induced NFkB p65 translocation, primary screen, imaging, HUVEC, MLSMR starter and 10KST1 sets (AID 438;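 active = inhibition above 20% together with a positive visual image hit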;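 also: compound added about 3h40 before a 20 min TNFalpha stimulation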;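 as to inhibition: signal is the nuclear over cytoplasmic p65 intensity ratio per well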); conditions: HUVEC TNFa-induced p65 nuclear translocation; cell count: measured here: nuclei count (cytotoxicity indicator), at 2.08 µM; inhibition: at 2 µM, stronger effect = higher value, 0% TNFa-plus-vehicle, 100% no-TNFa wells
[2] = reduction of polyQ htt aggregates in cells – imaging, exon1htt(103Q)mCFP cells, high-content imaging, primary screen (AID 483;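 active = visual image review flags a hit and inhibition of aggregation exceeds 20%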;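 also: compound exposure lasted 3 days before fixation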;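 as to nuclei count: percent of the per-plate median nuclei count of sample wells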); conditions: exon1htt(103Q)mCFP cell line, aggregate imaging, at 2 µM; inhibition of aggregation: stronger effect = higher value; nuclei count: measured here: cell count, toxicity
[3] = endothelial E-selectin expression blockers – imaging, HUVEC, immunofluorescence, MLSMR starter and 10KST1 sets, primary screen (AID 487;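 active = visually confirmed hit in the image check and inhibition above 20%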;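 as to inhibition: signal is fraction of cell area covered by stained E-selectin grains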;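 as to nuclei count: 100% = median nuclei count of all wells on the same plate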); conditions: HUVEC TNFalpha-induced E-selectin immunofluorescence imaging, at 2 µM; inhibition: stronger effect = higher value; nuclei count: measured here: cell number, toxicity
[4] = target: Voltage-gated potassium channel subunit beta-2 (Rattus norvegicus) (UniProt P62483); experiment: inhibitors of rat Kvbeta2 reductase activity – biochemical, NADPH fluorescence, primary screen (AID 622;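 active = fluorescence slope higher than the sample average by over 3 SD, cut at about -0.22 in these data, passing the limit was not always enough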;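 also: slope of raw intensity against log time taken from 70 to 1610 s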); conditions: recombinant KvBeta, 4-cyanobenzaldehyde reduction, at 10 µM, stronger effect = higher value
[5] = target: Voltage-gated potassium channel subunit beta-2 (Rattus norvegicus) (UniProt P62483); experiment: enhancers of rat Kvbeta2 NADPH turnover – biochemical, NADPH fluorescence, primary screen (AID 623;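 active = NADPH fluorescence slope more negative than the mean of all samples by about 3 SD, 99.7% confidence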;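 also: fluorescence intensity change per second fitted from 20 to 320 s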); conditions: Recombinant KvBeta, NADPH fluorescence decrease slope, 10 min; at 10 µM; stronger effect = lower value
[6] = target: Muscarinic acetylcholine receptor M4 (Homo sapiens) (UniProt P08173); experiment: M4-linked GIRK flux change, two-sided – cell-based, HEK293 M4/GIRK, thallium flux, BTC-AM, M4 allosteric agonist project, primary screen (AID 625;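 active = fluorescence slope after compound addition differing from the mean of all tested samples at 99.7% confidence, mostly higher but some lower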;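 also: thallium influx through GIRK channels coupled to M4 in HEK293 cells with BTC-AM dye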); conditions: at 10 µM, actives lie on both sides
How it was run: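 Material – HEK293 cells with M4 receptor and GIRK channels · Buffer or medium – pH 7.3 thallium assay buffer · Doses – one dose, 10 µM final · Timing – cells overnight at 37 °C, BTC-AM loading 1 h, reads 2 min total · Measured by – kinetic fluorescence with BTC-AM dye · Controls – carbachol and DMSO controls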

[7] = blockers of RIG-like receptor reporter activation – cell-based, Sendai virus stimulus, luciferase, 10K MLSCN set, TLR/RLR signaling modifier project, primary screen (AID 602276); conditions: HEK293 RL24 IRF3 luciferase reporter, at 10 µM, stronger effect = higher value;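 also: firefly luciferase from ISG56 promoter only with Renilla not read in this screen; 0% = Sendai virus plus DMSO and 100% = medium plus DMSO without virus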
[8] = TLR3 IRF3 reporter activation blockers – cell-based, poly I:C stimulus, luciferase, 10K MLSCN set, primary screen (AID 602277;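 active = inhibition of the reporter signal at or above 50%; inactive = inhibition below 50%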); conditions: HEK293-TLR3 RL24 IRF3 luciferase reporter, at 10 µM, stronger effect = higher value

Chain of Muscarinic acetylcholine receptor M4 (Homo sapiens) (P08173 whole entry, looked up): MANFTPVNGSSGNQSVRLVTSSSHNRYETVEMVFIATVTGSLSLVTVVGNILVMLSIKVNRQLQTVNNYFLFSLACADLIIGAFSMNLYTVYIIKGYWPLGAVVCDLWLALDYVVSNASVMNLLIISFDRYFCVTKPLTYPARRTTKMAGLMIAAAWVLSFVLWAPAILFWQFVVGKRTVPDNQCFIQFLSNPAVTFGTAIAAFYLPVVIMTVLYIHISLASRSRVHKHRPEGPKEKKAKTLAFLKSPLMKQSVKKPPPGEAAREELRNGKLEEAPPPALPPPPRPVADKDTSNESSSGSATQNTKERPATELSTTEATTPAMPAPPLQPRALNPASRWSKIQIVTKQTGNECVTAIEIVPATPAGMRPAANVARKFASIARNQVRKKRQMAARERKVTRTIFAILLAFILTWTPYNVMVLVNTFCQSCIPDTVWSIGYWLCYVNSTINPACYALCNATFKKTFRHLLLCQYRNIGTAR
Chain of Voltage-gated potassium channel subunit beta-2 (Rattus norvegicus) (P62483 whole entry, looked up): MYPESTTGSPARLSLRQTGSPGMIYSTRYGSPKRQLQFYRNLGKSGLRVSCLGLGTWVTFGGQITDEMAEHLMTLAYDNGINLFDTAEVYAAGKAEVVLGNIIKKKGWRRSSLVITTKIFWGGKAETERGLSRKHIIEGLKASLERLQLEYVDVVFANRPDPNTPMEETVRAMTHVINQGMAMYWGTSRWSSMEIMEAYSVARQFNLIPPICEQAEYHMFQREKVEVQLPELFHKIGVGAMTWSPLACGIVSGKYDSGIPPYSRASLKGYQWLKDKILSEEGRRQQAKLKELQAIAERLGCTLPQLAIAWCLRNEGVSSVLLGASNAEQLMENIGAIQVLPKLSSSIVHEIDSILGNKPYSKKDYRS

| Structure (SMILES) | cell count [1] | inhibition [1] | inhibition of aggregation [2] | nuclei count [2] [%] | inhibition [3] | nuclei count [3] [%] | fluorescence slope [4] | NADPH fluorescence slope [5] | fluorescence slope [6] | inhibition [7] | inhibition [8] |
| --- | --- | --- | --- | --- | --- | --- | --- | --- | --- | --- | --- |
| O=C(CSc1ncccn1)c1ccccc1Br | 483 | 2.9% (inactive) | 0.9% (inactive) | 114 | 1.5% (inactive) | 103 | -0.582 (inactive) | -0.000119 (inactive) | 0.00475 (inactive) | -24.3% (inactive) | -65.9% (inactive) |
| COc1ccc(NC(=O)CSc2nnc(-c3ccncc3)n2CC2CCCO2)c(OC)c1 (stereo unspecified) | 587 | -6.1% (inactive) | 18.1% (inactive) | 87.6 | -89.2% (inactive) | 119 | -0.575 (inactive) | -1.2e-05 (inactive) | 0.00641 (inactive) | 7.58% (inactive) | 28% (inactive) |
| N#Cc1nc(-c2ccc(Cl)cc2)oc1NCCc1ccccn1 | 238 | 18.4% (inactive) | -7.2% (inactive) | 107 | -40.5% (inactive) | 97.9 | -0.59 (inactive) | -2.8e-06 (inactive) | 0.00656 (inactive) | 24.4% (inactive) | -35% (inactive) |
| O=C(COC(=O)c1ccc(Br)o1)Nc1ccc(S(=O)(=O)N2CCCC2)cc1 | 619 | -3.6% (inactive) | -10.1% (inactive) | 117 | -150% (inactive) | 130 | -0.208 (inactive) | -2e-05 (inactive) | 0.00525 (inactive) | 12.4% (inactive) | 11.3% (inactive) |
| COC(=O)c1cn(C(=O)OC)c2ccccc12 | 447 | -2.7% (inactive) | 10.2% (inactive) | 108 | -17.8% (inactive) | 108 | -0.593 (inactive) | -8.8e-05 (inactive) | 0.00446 (inactive) | 13.8% (inactive) | 10.5% (inactive) |
| Cc1ccc(-n2nc(C(=O)N3CCN(C)CC3)c3c4ccccc4n(C)c3c2=O)cc1 | 264 | 5.9% (inactive) | -10.3% (inactive) | 90.9 | -38.3% (inactive) | 119 | -0.523 (inactive) | -2e-05 (inactive) | 0.00583 (inactive) | 19.7% (inactive) | 35.7% (inactive) |
